Assay results from ChEMBL document CHEMBL1126218, “N-(5,5-diacetoxypent-1-yl)doxorubicin: a new intensely potent doxorubicin analogue” (J Med Chem, 1992).
Several values for one entry are separate records, joined by “and”; a condition that tells them apart may be missing. Identical values can stand only once.

Key:
[1] = Half life period in the absence or presence of pig liver carboxylate esterase at 25 degrees C in aqueous solution of 0.05 M acetate buffer at pH 4.0; format: ADME; details: in vivo
In short: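 Drug at 20 μM in 0.05 M acetate buffer, pH 4.0, no enzyme. Aliquots were taken at set times (about 2–250 h) and the parent drug measured by reverse-phase C-18 HPLC (CH3CN–0.05 N acetate pH 4.0, 2:3). Half-life came from linear least-squares regression of pseudo-first-order loss.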

[2] = tested on: carboxylate esterase; assay: Half life period in the absence or presence of pig liver carboxylate esterase at 25 degrees C in aqueous solution of C + esterase (10-fold unit equiv); format: ADME
In short: (§1)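 Drug at 20 μM in 0.05 M phosphate buffer, pH 7.4, pre-equilibrated, then given porcine liver carboxylate esterase (200 units/mg) at 2, 5, 10 or 20 units per μmol substrate. At 0.25–60 min samples were vortexed and centrifuged, and the supernatant measured for parent drug by C-18 HPLC. Half-life came from pseudo-first-order least-squares regression.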

[3] = tested on: carboxylate esterase; assay: Half life period in the absence or presence of pig liver carboxylate esterase at 25 degrees C in aqueous solution of C + esterase (2-fold unit equiv); format: ADME; in short: as §1
[4] = tested on: carboxylate esterase; assay: Half life period in the absence or presence of pig liver carboxylate esterase at 25 degrees C in aqueous solution of C + esterase (20-fold unit equiv); format: ADME; in short: as §1
[5] = tested on: carboxylate esterase; assay: Half life period in the absence or presence of pig liver carboxylate esterase at 25 degrees C in aqueous solution of C + esterase (5-fold unit equiv); format: ADME; in short: as §1
[6] = tested on: CHO; assay: The compound was tested in vitro for growth inhibition of Chinese Hamster Ovary(CHO) cells; format: functional, cell-based; details: Cricetulus griseus
In short: (§2)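 Exponentially growing CHO cells, or the P-glycoprotein-overexpressing doxorubicin-resistant CHO/DOX subline, were seeded at 1.5 × 10⁴ cells/mL in McCoy's 5A with 10% FCS. They were exposed to at least 7 concentrations (2 × 10⁻¹² to 2 × 10⁻⁵ M) for 6 days at 37 °C. Cells were then formaldehyde-fixed, crystal-violet-stained and counted microscopically. IC50 (50% growth inhibition versus untreated controls) was taken from dose–response curves, mean of duplicates.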

[7] = tested on: CHO; assay: The compound was tested in vitro for growth inhibition of subline (CHO/DOX) with acquired resistance to doxorubicin; format: functional, cell-based; details: Cricetulus griseus; in short: as §2
[8] = Half life period in the absence or presence of pig liver carboxylate esterase at 25 degrees C in aqueous solution of 0.05 M phosphate buffer at pH 7.4; details: 0.05 M phosphate buffer (aqueous solution)

Row | T1/2 [1] | half-life [2] | half-life [3] | half-life [4] | half-life [5] | half-life [8] | Compound | IC50 [6] | IC50 [7]
1 | > 240 h and 97 h | 1 min | 27 min | 0.333 min | 4 min | 1440 min | COc1cccc2c1C(=O)c1c(O)c3c(c(O)c1C2=O)CC(O)(C(=O)CO)CC3OC1CC(NCCCCC(OC(C)=O)OC(C)=O)C(O)C(C)O1.Cl (centres undefined) | 0.4 nM | 0.7 nM
2 |  |  |  |  |  |  | CCCCCNC1CC(OC2CC(O)(C(=O)CO)Cc3c(O)c4c(c(O)c32)C(=O)c2c(OC)cccc2C4=O)OC(C)C1O (centres undefined) | 57 nM | 420 nM
3 |  |  |  |  |  |  | COc1cccc2c1C(=O)c1c(O)c3c(c(O)c1C2=O)CC(O)(C(=O)CO)CC3OC1CC(NCCCCCOC(C)=O)C(O)C(C)O1 (centres undefined) | 83 nM | 350 nM
4 |  |  |  |  |  |  | COc1cccc2c1C(=O)c1c(O)c3c(c(O)c1C2=O)C[C@@](O)(C(=O)CO)C[C@@H]3O[C@H]1C[C@H](N)[C@H](O)[C@H](C)O1 [DOXORUBICIN] | 60 nM | 6000 nM
